EC50 data for eight compounds are collected here from ChEMBL document CHEMBL1146490, “New diterpenoids from Viburnum awabuki” (2004).

Holding throughout (assay type): functional
Conditions in all cases: read-out: ED50 (the source's name)

The test system of assay [1] is P388. In words: Cytotoxicity against mouse P388 cells. A digest of the protocol:
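P-388 is a mouse lymphocytic leukemia line, supplied by J. M. Pezzuto (Purdue University), grown in culture and tested by the same previously described cytotoxicity procedure.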

Assay [2] has as its system HT-29. The assay can be described thus: Cytotoxicity against human HT-29 cells. Put shortly: (§1)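 Standard cytotoxicity procedure from earlier work. A549 is a human lung adenocarcinoma line and HT-29 a human colon adenocarcinoma line, both grown as cell cultures. Potency is given as ED50 in µg/mL.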
For assay [3], the system named is A549. The assay can be described thus: Cytotoxicity against human A549 cells. Put shortly: as §1

In brackets after ≈: the same amount, converted by molar mass.

For `C=C(C)C(O)CC[C@]1(C)/C=C/[C@@H](OC(=O)C=C(C)C)[C@]2(C)O[C@H]2CC/C(CO)=C\C1` (some centres not stated) [VIBSANIN S], the EC50 in assay [1] is less than 10 µg/mL.

Regarding `C=C(C)C(O)CC[C@]1(C)/C=C/C[C@]2(C)O[C@H]2CC/C(C=O)=C\C1` (some centres not stated) [VIBSANIN V], the EC50 in assay [1] was less than 10 µg/mL. The same measure, in the same setting: next, `CC(C)=CC(=O)O[C@@H]1/C=C/[C@@](C)(CCC(O)C(C)(C)O)C/C=C(/CO)C(=O)/C=C/[C@@]1(C)O` (some centres not stated) [VIBSANIN U]: less than 10 µg/mL. On to `CC(=O)C[C@@H]1C(=O)C(CO)=CC[C@](C)(CCC(O)C(C)(C)O)[C@H]1/C=C/OC(=O)C=C(C)C` (some centres not stated) [VIBSANIN W], for which the EC50 in assay [1] was 2.18 µg/mL (≈ 4.84 µM); in assay [2], 8.15 µg/mL (≈ 18.1 µM); in assay [3], 5.6 µg/mL (≈ 12.4 µM). With `CC(C)=CC(=O)O[C@@H]1/C=C/[C@@](C)(C/C=C/C(C)(C)O)C/C=C(/C=O)CC[C@@H]2O[C@]21C` [VIBSANIN T], the EC50 in assay [1] is less than 10 µg/mL. Regarding `CC(C)=CC(=O)O[C@@H]1/C=C/[C@@](C)(C/C=C/C(C)(C)O)C/C=C(/CO)CC[C@@H]2O[C@]21C` [VIBSANIN P], the EC50 stood at 2.25 µg/mL (≈ 5.38 µM) in assay [1], 9.97 µg/mL (≈ 23.8 µM) in assay [2] and 4.62 µg/mL (≈ 11 µM) in assay [3]. With `C=C(C)/C=C/C[C@]1(C)/C=C/[C@@H](OC(=O)C=C(C)C)[C@]2(C)O[C@H]2CC/C(CO)=C\C1` [VIBSANIN R], the EC50 in assay [1] is less than 10 µg/mL. In the case of `COC(C)(C)/C=C/C[C@]1(C)/C=C/[C@@H](OC(=O)C=C(C)C)[C@]2(C)O[C@H]2CC/C(CO)=C\C1` [VIBSANIN Q], in assay [1], the EC50 is less than 10 µg/mL.
